Columns and labels:
Rattus norvegicus [1] = organism: Rattus norvegicus; experiment: PK study was carried to determine AUC (area under curve) value in rat; format: ADME, organism-based; parameters: concentration or dose not given beside the values; conditions: in vivo
How it was run: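 Three rats dosed at 1 mg/kg, either orally as a methylcellulose suspension or iv as a solution in N-methylpyrrolidone. Blood sampled at intervals over 24 h and assayed for compound. Results averaged, n = 3.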

[2] = PK study was carried to determine the relative absorption ranking in rat.; format: ADME, organism-based; conditions: plasma, read-out: Cp max
MAP kinase p38 = MAP kinase p38 (Mus musculus, UniProt P47811+O08911+Q9WUI1+Q9Z1B7); experiment: Inhibition of murine Mitogen-activated protein kinase p38; format: protein assay
How it was run: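 Mouse p38 enzyme, 40 ng/well, run for 1 h at room temperature. ATF-2 (50 µg/mL) coated on plates as substrate. Buffer: 25 mM Hepes pH 7.7, 25 mM MgCl2, 2 mM DTT, 1 mM sodium orthovanadate, 100 µM ATP. Phospho-ATF-2 detected with a rabbit phospho-specific antibody, then a europium-labelled anti-rabbit secondary, read by DELFIA fluorescence. Mean ± SEM, n = 3.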

[3] = biological target: T1, Tumor necrosis factor (Mus musculus) (UniProt P06804); experiment: Effective dose against LPS-stimulated Tumor necrosis factor, alpha release in mice dosed orally, 30 min prior to LPS challenge (0.1 mg/kg, ip); format: functional, organism-based
T1 sequence (whole entry): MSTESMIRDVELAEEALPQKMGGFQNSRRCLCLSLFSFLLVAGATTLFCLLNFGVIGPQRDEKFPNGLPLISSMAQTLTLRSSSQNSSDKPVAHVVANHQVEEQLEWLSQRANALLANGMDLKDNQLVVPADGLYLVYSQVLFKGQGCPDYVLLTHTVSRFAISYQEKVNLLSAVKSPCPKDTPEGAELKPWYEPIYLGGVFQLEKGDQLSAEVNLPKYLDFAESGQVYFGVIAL
How it was run: (§1)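 Balb/c mice dosed orally 30 min before ip LPS (0.1 mg/kg). Serum TNFα measured 90 min after LPS. Means, n = 3.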

[4] = biological target: T1, Tumor necrosis factor (Mus musculus); experiment: Effective dose against LPS-stimulated Tumor necrosis factor, alpha release in mice dosed orally, 30 min prior to LPS challenge (0.1 mg/kg, ip); value ranges from 3-10; format: functional, organism-based; how it was run: as §1
Rattus norvegicus [5] = experiment: Effective dose for suppressing paw swelling in an in vivo SCW (streptococcal cell wall) induced arthritis model in Lewis rat; value ranges from 10-30; format: functional

Row | SMILES | AUC (Rattus norvegicus [1]) | Cmax [2] | IC50 (MAP kinase p38) | ED50 [3] | ED50 [4] | ED50 (Rattus norvegicus [5])
1 | C[C@]1(C(=O)NC2CC2)CO[C@H](c2nc(-c3ccc(F)cc3)c(-c3ccnc(NCC4CC4)n3)[nH]2)OC1 | 288 ng·h/mL | 91 ng/mL | 5 nM | 5 mg/kg |  | 
2 | C[C@]1(C(=O)N2CCOCC2)CO[C@H](c2nc(-c3ccc(F)cc3)c(-c3ccncc3)[nH]2)OC1 [listing 1 of 2 here] |  |  |  |  | 10 mg/kg | 
3 | C[C@]1(C(=O)N2CCOCC2)CO[C@H](c2nc(-c3ccc(F)cc3)c(-c3ccncc3)[nH]2)OC1 [listing 2 of 2 here] | 247 ng·h/mL | 60 ng/mL |  |  |  | 
4 | CN1CCN(C(=O)[C@]2(C)CO[C@@H](c3nc(-c4ccc(F)cc4)c(-c4ccnc(NCC5CC5)n4)[nH]3)OC2)CC1 | 541 ng·h/mL | 221 ng/mL | 4 nM | 10 mg/kg |  | 30 mg/kg
5 | CS(=O)(=O)O.C[C@]1(C(=O)N2CCOCC2)CO[C@H](c2nc(-c3ccc(F)cc3)c(-c3ccncc3)[nH]2)OC1 | 628 ng·h/mL | 277 ng/mL | 110 nM |  |  | 
6 | CC(C)NC(=O)[C@]1(C)CO[C@@H](c2nc(-c3ccc(F)cc3)c(-c3ccnc(NCC4CC4)n3)[nH]2)OC1 | 412 ng·h/mL | 141 ng/mL | 12 nM | 0.7 mg/kg |  | 
7 | COCCNc1nccc(-c2[nH]c([C@H]3OC[C@@](C)(C(=O)NCC4CC4)CO3)nc2-c2ccc(F)cc2)n1 | 121 ng·h/mL | 62 ng/mL | 47 nM | 3 mg/kg |  | 

Now from value to molecule, other results behind:

Row | AUC (Rattus norvegicus [1]) | Cmax [2] | IC50 (MAP kinase p38) | SMILES | ED50 [3] | ED50 [4] | ED50 (Rattus norvegicus [5])
8 | 257 ng·h/mL | 39 ng/mL | 6 nM | CCCNC(=O)[C@]1(C)CO[C@@H](c2nc(-c3ccc(F)cc3)c(-c3ccnc(NCc4ccco4)n3)[nH]2)OC1 |  |  | 
9 | 738 ng·h/mL | 270 ng/mL | 6 nM | CCCNC(=O)[C@]1(C)CO[C@@H](c2nc(-c3ccc(F)cc3)c(-c3ccnc(NCCCOC)n3)[nH]2)OC1 | 6 mg/kg |  | 
10 | 138 ng·h/mL | 89 ng/mL | 127 nM | COCCCNc1nccc(-c2[nH]c([C@H]3OC[C@@](C)(C(=O)NCCOC)CO3)nc2-c2ccc(F)cc2)n1 | 5 mg/kg |  | 
11 | 529 ng·h/mL | 110 ng/mL | 4 nM | CN(C)C(=O)[C@]1(C)CO[C@@H](c2nc(-c3ccc(F)cc3)c(-c3ccnc(NCc4ccccn4)n3)[nH]2)OC1 | 8 mg/kg |  | 
12 | 169 ng·h/mL | 95 ng/mL | 62 nM | C=CCNc1nccc(-c2[nH]c([C@H]3OC[C@@](C)(C(=O)NCCOC)CO3)nc2-c2ccc(F)cc2)n1 | 0.2 mg/kg |  | 
13 | 276 ng·h/mL | 29 ng/mL | 6 nM | CN(C)C(=O)[C@]1(C)CO[C@@H](c2nc(-c3ccc(F)cc3)c(-c3ccnc(NCC4CC4)n3)[nH]2)OC1 | 9 mg/kg |  | 

Source: ChEMBL document CHEMBL1135434, “An algorithm-directed two-component library synthesized via solid-phase methodology yielding potent and orally bioavailable p38 MAP kinase inhibitors” (J Med Chem, 2002)
